Measurements taken from ChEMBL document CHEMBL1155848 (J Med Chem, 2008).
pIC50: −log10 of the molar value. One block for each molecule: values may come before it.

Tests used:
[1] = target: T1, Cytochrome P450 3A4 (Homo sapiens, UniProt P08684); assay: Inhibition of human recombinant CYP3A4 using diethoxyfluorescein substrate; format: ADME
Outline: (§1)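 Recombinant human CYP450 microsomal protein (0.1 mg/mL) with substrate and a concentration range of compound (dissolved in methanol), preincubated 10 min at 37 °C in 50 mM potassium phosphate pH 7.4. Reaction started with an NADPH-generating system. Fluorescent metabolite formation followed over 10 min. Rates converted to percent of mean control rate, and IC50 derived from the plot. Miconazole served as positive control.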

[2] = target: Cytochrome P450 2C9 (Homo sapiens, UniProt P11712); assay: Inhibition of human recombinant CYP2C9; format: ADME
Cytochrome P450 2C9, sequence (P11712 whole entry): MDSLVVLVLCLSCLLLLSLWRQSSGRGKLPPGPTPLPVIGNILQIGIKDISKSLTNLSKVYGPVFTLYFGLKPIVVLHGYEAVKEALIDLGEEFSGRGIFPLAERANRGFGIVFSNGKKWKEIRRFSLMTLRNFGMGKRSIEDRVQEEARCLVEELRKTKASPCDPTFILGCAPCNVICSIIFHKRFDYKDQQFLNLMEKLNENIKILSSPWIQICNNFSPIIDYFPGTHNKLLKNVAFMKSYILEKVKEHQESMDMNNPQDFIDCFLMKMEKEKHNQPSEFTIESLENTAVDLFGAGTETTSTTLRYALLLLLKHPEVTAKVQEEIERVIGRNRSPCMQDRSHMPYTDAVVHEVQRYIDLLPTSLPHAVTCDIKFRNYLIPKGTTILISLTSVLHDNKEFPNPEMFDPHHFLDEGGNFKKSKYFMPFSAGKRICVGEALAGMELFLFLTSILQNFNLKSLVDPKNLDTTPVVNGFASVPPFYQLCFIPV

[3] = tested on: HUVEC; assay: Inhibition of VEGF-induced HUVEC proliferation by BrdU incorporation method after 72 hrs; format: functional, cell-based; settings: Homo sapiens
Outline: (§2)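 HUVEC seeded in 5% FBS medium on type 1 collagen, held overnight at 37 °C, 5% CO2. Inhibitor at various concentrations added in serum-free medium. After 30 min, VEGF (10 ng/mL) or bFGF (0.3 ng/mL) added. Cells incubated a further 72 h, with BrdU (10 µM) present for the last 18–24 h. Incorporation read by ELISA; IC50 from fit of y = Vmax(1 − x/(K + x)).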

[4] = target: T1, Cytochrome P450 3A4; assay: Inhibition of human recombinant CYP3A4 using 7-benzyloxyquinoline substrate; format: ADME; outline: as §1
[5] = target: Cytochrome P450 2D6 (Homo sapiens, UniProt P10635); assay: Inhibition of human recombinant CYP2D6; format: ADME
Cytochrome P450 2D6, sequence (P10635 whole entry): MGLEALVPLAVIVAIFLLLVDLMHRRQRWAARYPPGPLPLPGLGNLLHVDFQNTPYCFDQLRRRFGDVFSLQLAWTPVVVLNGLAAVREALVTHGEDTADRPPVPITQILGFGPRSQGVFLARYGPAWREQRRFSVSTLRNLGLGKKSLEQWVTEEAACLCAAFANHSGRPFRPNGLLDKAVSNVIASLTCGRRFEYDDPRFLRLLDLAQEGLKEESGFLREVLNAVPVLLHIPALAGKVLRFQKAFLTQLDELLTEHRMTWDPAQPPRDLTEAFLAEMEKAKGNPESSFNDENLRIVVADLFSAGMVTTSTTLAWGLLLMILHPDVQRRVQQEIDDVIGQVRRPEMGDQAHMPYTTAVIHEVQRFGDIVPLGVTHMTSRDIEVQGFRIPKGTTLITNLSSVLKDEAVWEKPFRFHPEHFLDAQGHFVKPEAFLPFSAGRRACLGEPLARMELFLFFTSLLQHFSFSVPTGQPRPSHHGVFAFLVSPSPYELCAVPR
Outline: (§3)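 Recombinant human CYP450 microsomal protein (0.1 mg/mL) with substrate in 50 mM potassium phosphate, pH 7.4. Compound (range of concentrations, methanol) preincubated 10 min at 37 °C. Reaction started with an NADPH-generating system. Fluorescent metabolite formation followed over 10 min. Rates converted to percent of mean control; IC50 from the slope of the plot. Miconazole included as positive control.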

[6] = target: Cytochrome P450 2C19 (Homo sapiens, UniProt P33261); assay: Inhibition of human recombinant CYP2C19; format: ADME; outline: as §3
Cytochrome P450 2C19, sequence (P33261 whole entry): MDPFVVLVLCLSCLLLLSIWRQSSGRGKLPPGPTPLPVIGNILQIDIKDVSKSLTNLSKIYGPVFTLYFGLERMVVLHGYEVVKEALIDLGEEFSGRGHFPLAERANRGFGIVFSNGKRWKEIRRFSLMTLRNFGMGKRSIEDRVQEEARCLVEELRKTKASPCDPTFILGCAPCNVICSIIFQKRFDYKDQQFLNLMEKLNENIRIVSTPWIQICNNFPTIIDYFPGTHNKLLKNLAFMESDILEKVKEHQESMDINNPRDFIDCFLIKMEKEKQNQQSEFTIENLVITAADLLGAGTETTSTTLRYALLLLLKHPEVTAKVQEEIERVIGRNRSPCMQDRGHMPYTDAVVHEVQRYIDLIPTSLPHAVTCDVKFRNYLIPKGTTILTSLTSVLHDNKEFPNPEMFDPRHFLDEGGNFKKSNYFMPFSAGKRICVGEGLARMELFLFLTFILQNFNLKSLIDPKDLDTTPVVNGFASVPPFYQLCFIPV

[7] = Clearance in rat at 10 mg/kg; format: ADME, organism-based; design: dose 10 mg/kg; settings: in vivo
[8] = Oral bioavailability in rat at 10 mg/kg; format: ADME, organism-based; settings: in vivo
[9] = tested on: HUVEC; assay: Inhibition of VEGF-induced HUVEC proliferation; format: functional, cell-based; settings: Homo sapiens; outline: as §2
[10] = tested on: HUVEC; assay: Inhibition of basic-fibroblast growth factor-induced HUVEC proliferation; format: functional, cell-based; settings: Homo sapiens; outline: as §2
[11] = target: T2, Vascular endothelial growth factor receptor 2 (Homo sapiens, UniProt P35968); assay: Inhibition of VEGFR2
T2 sequence (P35968 whole entry): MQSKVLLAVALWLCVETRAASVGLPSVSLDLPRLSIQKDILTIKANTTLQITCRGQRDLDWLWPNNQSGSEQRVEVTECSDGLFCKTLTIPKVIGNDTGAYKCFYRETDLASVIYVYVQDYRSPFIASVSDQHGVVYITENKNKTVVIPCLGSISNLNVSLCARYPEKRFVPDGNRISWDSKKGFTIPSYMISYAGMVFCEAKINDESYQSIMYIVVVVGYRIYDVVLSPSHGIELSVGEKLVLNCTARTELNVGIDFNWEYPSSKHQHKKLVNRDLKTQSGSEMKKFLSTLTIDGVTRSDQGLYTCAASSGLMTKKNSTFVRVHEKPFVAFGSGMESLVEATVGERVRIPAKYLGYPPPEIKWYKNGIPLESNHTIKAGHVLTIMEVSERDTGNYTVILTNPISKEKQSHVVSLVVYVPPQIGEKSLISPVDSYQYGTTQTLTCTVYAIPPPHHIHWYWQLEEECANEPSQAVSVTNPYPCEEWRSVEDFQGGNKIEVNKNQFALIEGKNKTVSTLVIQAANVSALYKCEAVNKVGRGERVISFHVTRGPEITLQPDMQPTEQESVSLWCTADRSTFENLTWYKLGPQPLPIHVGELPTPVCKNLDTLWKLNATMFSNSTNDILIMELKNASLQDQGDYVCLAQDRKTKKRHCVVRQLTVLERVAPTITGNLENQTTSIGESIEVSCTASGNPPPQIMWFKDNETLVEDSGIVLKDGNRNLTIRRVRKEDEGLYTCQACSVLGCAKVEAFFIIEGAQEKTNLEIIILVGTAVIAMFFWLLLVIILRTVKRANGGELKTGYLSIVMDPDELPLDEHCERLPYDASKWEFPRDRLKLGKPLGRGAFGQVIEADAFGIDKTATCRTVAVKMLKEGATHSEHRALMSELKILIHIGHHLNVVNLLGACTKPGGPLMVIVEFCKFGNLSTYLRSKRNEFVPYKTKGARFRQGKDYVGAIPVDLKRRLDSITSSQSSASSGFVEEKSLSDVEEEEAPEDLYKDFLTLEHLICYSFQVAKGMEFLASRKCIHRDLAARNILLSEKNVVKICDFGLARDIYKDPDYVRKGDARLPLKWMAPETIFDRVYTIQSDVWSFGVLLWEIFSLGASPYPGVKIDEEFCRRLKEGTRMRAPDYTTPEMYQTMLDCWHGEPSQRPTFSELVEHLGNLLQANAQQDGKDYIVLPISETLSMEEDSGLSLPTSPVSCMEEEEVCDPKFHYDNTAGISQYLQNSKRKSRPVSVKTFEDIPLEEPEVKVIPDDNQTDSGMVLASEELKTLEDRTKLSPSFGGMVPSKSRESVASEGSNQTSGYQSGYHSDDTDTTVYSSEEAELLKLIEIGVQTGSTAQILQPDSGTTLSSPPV

[12] = target: T2, Vascular endothelial growth factor receptor 2; assay: Inhibition of human recombinant VEGFR2
[13] = Plasma concentration in mouse at 10 mg/kg, po after 12 hrs; format: ADME, organism-based; design: dose 10 mg/kg, route oral
[14] = Antitumor activity against human A375P cells xenografted in mouse assessed as inhibition of tumor growth at 10 mg/kg, po relative to control; format: functional
[15] = Plasma concentration in mouse at 30 mg/kg, po after 12 hrs; format: ADME, organism-based; design: dose 30 mg/kg, route oral
[16] = Clearance in monkey at 5 mg/kg; format: ADME, organism-based, Macaca mulatta; design: dose 5 mg/kg; settings: rhesus monkey, in vivo
[17] = tested on: HN5; assay: Antitumor activity against human HN5 cells xenografted in mouse assessed as inhibition of tumor growth at 30 mg/kg, po relative to control; format: functional
[18] = Protein binding in mouse plasma by equilibrium dialysis; format: ADME, cell-free; settings: read-out: PPB
[19] = tested on: HN5; assay: Antitumor activity against human HN5 cells xenografted in mouse assessed as inhibition of tumor growth at 10 mg/kg, po relative to control; format: functional
[20] = Antitumor activity against human A375P cells xenografted in mouse assessed as inhibition of tumor growth at 100 mg/kg, po relative to control; format: functional
[21] = tested on: HN5; assay: Antitumor activity against human HN5 cells xenografted in mouse assessed as inhibition of tumor growth at 100 mg/kg, po relative to control; format: functional
[22] = Oral bioavailability in dog at 1 mg/kg; format: ADME, organism-based, Canis lupus familiaris; settings: in vivo
[23] = Clearance in dog at 1 mg/kg; format: ADME, organism-based, Canis lupus familiaris; design: dose 1 mg/kg; settings: in vivo
[24] = tested on: Mus musculus; assay: Inhibition of angiogenesis in Swiss Nu/Nu mouse assessed as hemoglobin content at 10 mg/kg, po by bFGF/matrigel plug assay; format: functional
[25] = tested on: HT-29; assay: Antitumor activity against human HT29 cells xenografted in mouse assessed as inhibition of tumor growth at 30 mg/kg, po relative to control; format: functional
[26] = Plasma concentration in mouse at 100 mg/kg, po after 12 hrs; format: ADME, organism-based; design: dose 100 mg/kg, route oral
[27] = AUC (0 to infinity) in mouse at 10 mg/kg, po; format: ADME, organism-based; design: time infinity, dose 10 mg/kg, route oral; settings: plasma
[28] = Antitumor activity against human A375P cells xenografted in mouse assessed as inhibition of tumor growth at 30 mg/kg, po relative to control; format: functional
[29] = tested on: HT-29; assay: Antitumor activity against human HT29 cells xenografted in mouse assessed as inhibition of tumor growth at 10 mg/kg, po relative to control; format: functional
[30] = tested on: Mus musculus; assay: Inhibition of angiogenesis in Swiss Nu/Nu mouse assessed as hemoglobin content at 100 mg/kg, po by bFGF/matrigel plug assay; format: functional
[31] = AUC (0 to infinity) in mouse at 100 mg/kg, po; format: ADME, organism-based; design: time infinity, dose 100 mg/kg, route oral; settings: plasma
[32] = AUC (0 to infinity) in mouse at 30 mg/kg, po; format: ADME, organism-based; design: dose 30 mg/kg, route oral, time infinity; settings: plasma
[33] = Oral bioavailability in monkey at 5 mg/kg; format: ADME, organism-based, Macaca mulatta; settings: rhesus monkey, in vivo
[34] = tested on: HT-29; assay: Antitumor activity against human HT29 cells xenografted in mouse assessed as inhibition of tumor growth at 100 mg/kg, po relative to control; format: functional
[35] = tested on: Mus musculus; assay: Inhibition of angiogenesis in Swiss Nu/Nu mouse assessed as hemoglobin content at 30 mg/kg, po by bFGF/matrigel plug assay; format: functional

T1 sequence (P08684 whole entry): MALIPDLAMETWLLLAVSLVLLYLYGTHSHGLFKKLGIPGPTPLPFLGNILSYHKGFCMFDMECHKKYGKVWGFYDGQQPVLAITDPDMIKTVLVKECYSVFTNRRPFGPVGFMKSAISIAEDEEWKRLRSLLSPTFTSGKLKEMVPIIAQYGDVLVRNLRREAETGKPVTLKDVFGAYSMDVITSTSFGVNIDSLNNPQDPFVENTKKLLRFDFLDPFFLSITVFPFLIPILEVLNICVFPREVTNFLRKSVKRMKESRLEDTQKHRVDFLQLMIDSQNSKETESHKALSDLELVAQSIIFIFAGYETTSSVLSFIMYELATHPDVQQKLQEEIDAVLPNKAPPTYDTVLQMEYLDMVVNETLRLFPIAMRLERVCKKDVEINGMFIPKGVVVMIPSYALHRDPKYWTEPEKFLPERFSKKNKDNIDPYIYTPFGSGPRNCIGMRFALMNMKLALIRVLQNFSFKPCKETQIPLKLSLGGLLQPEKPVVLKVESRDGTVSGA

Compound: Cc1n[nH]c2cc(N(C)c3ccnc(Nc4cccc(S(N)(=O)=O)c4)n3)ccc12
pIC50 [1]: 5.12 | pIC50 [2]: 6.15 | pIC50 [3]: 7.03 | pIC50 [4]: 4.80 | pIC50 [5]: 5.32 | pIC50 [6]: 5.14

Compound: COc1cc2ncnc(Nc3ccc(C)c(O)c3)c2cc1OC
pIC50 [12]: 9.22

Compound: COc1cc2/c(=N/c3ccc(Br)cc3F)nc[nH]c2cc1OCC1CCN(C)CC1 [VANDETANIB]
pIC50 [9]: 6.40

Compound: COc1cc(Nc2nccc(Nc3ccc4c(C)n[nH]c4c3)n2)cc(OC)c1OC [GW612286X]
pIC50 [9]: 6.74 | clearance [7]: 16 mL/min/kg | bioavailability [8]: 85%

Compound: Fc1cnc(Nc2cccc(Br)c2)nc1Nc1cccc(Br)c1
pIC50 [11]: 6.40

Compound: CCS(=O)(=O)c1ccc(OC)c(Nc2nccc(Nc3ccc4c(C)n[nH]c4c3)n2)c1
pIC50 [9]: 6.89 | pIC50 [10]: 4.89 | clearance [7]: 40 mL/min/kg | bioavailability [8]: 28%

Compound: COc1cc2ncnc(Nc3ccc4c(C)n[nH]c4c3)c2cc1OC
pIC50 [11]: 8.77

More lines, main results first:

pIC50 [1]: 5.33 | pIC50 [2]: 5.54 | pIC50 [4]: 5.41 | pIC50 [5]: 4.74 | pIC50 [6]: 5.04
Compound: CN(c1ccc2cn(C)nc2c1)c1ccnc(Nc2cccc(S(N)(=O)=O)c2)n1
pIC50 [3]: 6.96

clearance [7]: 10 mL/min/kg | bioavailability [8]: 65%
Compound: CCS(=O)(=O)c1ccc(OC)c(Nc2nccc(N(C)c3ccc4c(C)n[nH]c4c3)n2)c1

pIC50 [1]: 4.89 | pIC50 [2]: 6.00 | pIC50 [4]: 5.77 | pIC50 [5]: 5.20 | pIC50 [6]: 5.03
Compound: Cc1nn(C)c2cc(N(C)c3ccnc(Nc4cccc(S(N)(=O)=O)c4)n3)ccc12 [GW770220A]
pIC50 [3]: 5.85

pIC50 [1]: 4.57 | pIC50 [2]: 5.05 | pIC50 [4]: 4.35 | pIC50 [5]: 4.48 | pIC50 [6]: 4.48
Compound: Cc1nc2cc(N(C)c3ccnc(Nc4cccc(S(N)(=O)=O)c4)n3)ccc2n1C
pIC50 [3]: 5.85

pIC50 [11]: 8.20
Compound: Cc1ccc(Nc2ccnc(Nc3cccc(Br)c3)n2)cc1O
pIC50 [9]: 6.27 | pIC50 [10]: 5.46

pIC50 [1]: 4.80 | pIC50 [2]: 5.85 | pIC50 [4]: 4.51 | pIC50 [5]: 4.80 | pIC50 [6]: 4.70
Compound: Cc1c2ccc(N(C)c3ccnc(Nc4cccc(S(N)(=O)=O)c4)n3)cc2nn1C
pIC50 [3]: 7.64

pIC50 [1]: 4.59 | pIC50 [2]: 4.82 | pIC50 [4]: 5.77 | pIC50 [5]: 4.60 | pIC50 [6]: 4.59
Compound: Cc1nc2ccc(N(C)c3ccnc(Nc4cccc(S(N)(=O)=O)c4)n3)cc2n1C
pIC50 [3]: 5.55

pIC50 [1]: 4.13 | pIC50 [2]: 6.30 | pIC50 [4]: 4.10 | pIC50 [5]: 4.18 | pIC50 [6]: 5.85
Compound: Cc1c2ccc(N(C)c3ccnc(Nc4cccc(S(N)(=O)=O)c4)n3)cc2nn1Cc1ccccc1
pIC50 [3]: 4.96

concentration at 12 h [13]: 6320 ng/mL | concentration at 12 h [15]: 24800 ng/mL | clearance [16]: 1.4 mL/min/kg | fraction unbound [18]: < 0.001 | bioavailability [22]: 47% | clearance [7]: 1.4 mL/min/kg | bioavailability [8]: 72% | clearance [23]: 1.4 mL/min/kg | concentration at 12 h [26]: 38500 ng/mL | AUC(0-inf) [27]: 220 µg·h/mL | AUC(0-inf) [31]: 1140 µg·h/mL | AUC(0-inf) [32]: 657 µg·h/mL | bioavailability [33]: 65%
Compound: Cc1ccc(Nc2nccc(N(C)c3ccc4c(C)n(C)nc4c3)n2)cc1S(N)(=O)=O [PAZOPANIB]
inhibition in vivo at 10 mg/kg [14]: 16% | inhibition in vivo at 30 mg/kg [17]: 102% | inhibition in vivo at 10 mg/kg [19]: 99% | inhibition in vivo at 100 mg/kg [20]: 55% | inhibition in vivo at 100 mg/kg [21]: 110% | inhibition in vivo at 10 mg/kg [24]: 0% | inhibition in vivo at 30 mg/kg [25]: 59% | inhibition in vivo at 30 mg/kg [28]: 35% | inhibition in vivo at 10 mg/kg [29]: 32% | inhibition in vivo at 100 mg/kg [30]: 83% | inhibition in vivo at 100 mg/kg [34]: 69% | inhibition in vivo at 30 mg/kg [35]: 57%
